{"source": "the RNAGym collection of RNA variant scans (doi:10.1101/gad.245936.114)", "parents": {"B1": {"name": "tRNA (parent)", "chain": "CUCUCGGUAGCCAAGUUGGUUUAAGGCGCAAGACUUUAAUUUAUCACUACGAAAUCUUGAGAUCGGGCGUUCGACUCGCCCCCGGGAGAUUUUUUCCUCGAGCAA"}}, "note": "Variants at the floor of the assay were thinned out."}
{"variants_of": "B1", "experiment": "nonsense suppression (GFP-seq) (ratio to wild type); higher = more function; SUP4oc tRNA, yeast GFP reporter sort-seq", "outline": "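To measure nonsense suppression, tRNA variants from a library carrying ~3% random mutations were integrated into the yeast genome alongside RFP and a GFP ochre reporter under galactose control. Growth took place in raffinose/galactose medium supplemented with 80 mg/L adenine, followed by sorting into GFP/RFP bins and Illumina sequencing of each bin (phred ≥30). For each variant with ≥100 reads and ≥30 cells, the bin median GFP/RFP values were weighted by its estimated cell share per bin and referenced to the unmutated parent tRNA.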"}
{"variant": "U16G U70A C82A", "nonsense suppression": "≤ 0.026"}
{"variant": "A14U U20C A24G C75G", "nonsense suppression": "≤ 0.026"}
{"variant": "U17C U35G G61C U76C", "nonsense suppression": "≤ 0.026"}
{"variant": "U17C C29G", "nonsense suppression": "≤ 0.026"}
{"variant": "G18A G25U C27U G67C", "nonsense suppression": "≤ 0.026"}
{"variant": "U17G A87G", "nonsense suppression": 0.752}
{"variant": "U16C U17C G18A G67A", "nonsense suppression": "≤ 0.026"}
{"variant": "U16C A54C", "nonsense suppression": 1.22}
{"variant": "G15A C75A", "nonsense suppression": 0.854}
{"variant": "U16G C79U", "nonsense suppression": 0.852}
{"variant": "G15U G18A U58C G85U", "nonsense suppression": "≤ 0.026"}
{"variant": "G15U U70G", "nonsense suppression": "≤ 0.026"}
{"variant": "U16G A54C C81U", "nonsense suppression": 0.0601}
{"variant": "G18C A33G C80G", "nonsense suppression": "≤ 0.026"}
{"variant": "G15A G65A", "nonsense suppression": "≤ 0.026"}
{"variant": "G15U A24G G86C", "nonsense suppression": "≤ 0.026"}
{"variant": "A14U U63A", "nonsense suppression": 0.0439}
{"variant": "G18U C83A", "nonsense suppression": "≤ 0.026"}
{"variant": "G15C C34A C82G", "nonsense suppression": 0.816}
{"variant": "U16C A23G G28U", "nonsense suppression": "≤ 0.026"}
{"variant": "U17C U63A C72G", "nonsense suppression": "≤ 0.026"}
{"variant": "G15A A31U U35C U76G C83U", "nonsense suppression": "≤ 0.026"}
{"variant": "U16A A54U", "nonsense suppression": 1.06}
{"variant": "G15C C27G A31C", "nonsense suppression": "≤ 0.026"}
{"variant": "U16G A24U", "nonsense suppression": 0.221}
{"variant": "A14U U16C U58A G61U C72U", "nonsense suppression": "≤ 0.026"}
{"variant": "G19A U63C C82A", "nonsense suppression": "≤ 0.026"}
{"variant": "U16G U17A", "nonsense suppression": 1.05}
{"variant": "U16G U17C", "nonsense suppression": 1.05}
{"variant": "G15A U76C", "nonsense suppression": 0.0394}
{"variant": "U16A C82U", "nonsense suppression": 0.886}
{"variant": "G18U G25U G67C", "nonsense suppression": "≤ 0.026"}
{"variant": "U17A G25C", "nonsense suppression": 0.068}
{"variant": "U17A U21A", "nonsense suppression": 0.966}
{"variant": "U17G A24C", "nonsense suppression": 0.653}
{"variant": "U17G A24U", "nonsense suppression": 0.159}
{"variant": "U17G A30U", "nonsense suppression": 0.0613}
{"variant": "U17G A30G", "nonsense suppression": 0.397}
{"variant": "U17A A60C", "nonsense suppression": 0.19}
{"variant": "G18C G61A", "nonsense suppression": "≤ 0.026"}
{"variant": "G18U A30U G78U", "nonsense suppression": "≤ 0.026"}
{"variant": "U17G G67A", "nonsense suppression": 0.0593}
{"variant": "U16A C29U", "nonsense suppression": 0.186}
{"variant": "G15U U21A U55G", "nonsense suppression": "≤ 0.026"}
{"variant": "U17C A54U", "nonsense suppression": 0.788}
{"variant": "U17C G28A", "nonsense suppression": 1.09}
{"variant": "U16G U21G", "nonsense suppression": 1.1}
{"variant": "U16G U21C", "nonsense suppression": 0.905}
{"variant": "U16G G67A", "nonsense suppression": 0.178}
{"variant": "G15A G73C C75G", "nonsense suppression": "≤ 0.026"}
{"variant": "U17G U55C", "nonsense suppression": 0.0769}
{"variant": "G15A U57C G59C G78A", "nonsense suppression": "≤ 0.026"}
{"variant": "U16A C34G U63C C77G G86C", "nonsense suppression": "≤ 0.026"}
{"variant": "G15C A87U", "nonsense suppression": "≤ 0.026"}
{"variant": "G18C C29U G85A G88A", "nonsense suppression": "≤ 0.026"}
{"variant": "U16C U21G A31G G32C G69A U71C C75A G86A", "nonsense suppression": "≤ 0.026"}
{"variant": "U17A U63A U76C", "nonsense suppression": 0.155}
{"variant": "U16C U21C", "nonsense suppression": 1.03}
{"variant": "G15C G26U U57C G78C", "nonsense suppression": "≤ 0.026"}
{"variant": "U17G A54U G61C", "nonsense suppression": 0.162}
{"variant": "G15C A33U G61A", "nonsense suppression": "≤ 0.026"}
{"variant": "G15U U71A C82G", "nonsense suppression": "≤ 0.026"}
{"variant": "U16A A24C", "nonsense suppression": 0.872}
{"variant": "U16G A54U", "nonsense suppression": 1.18}
{"variant": "G15A G28A C75A", "nonsense suppression": 0.24}
{"variant": "G15U U20C", "nonsense suppression": 0.0275}
{"variant": "U17C A60C", "nonsense suppression": 0.196}
{"variant": "U17C A60G", "nonsense suppression": 0.411}
{"variant": "U17G C79U", "nonsense suppression": 0.764}
{"variant": "G18C G19A A24U", "nonsense suppression": "≤ 0.026"}
{"variant": "U16G A31G", "nonsense suppression": 1.15}
{"variant": "U16C U55C", "nonsense suppression": 0.769}
{"variant": "U17C C75A G88A", "nonsense suppression": "≤ 0.026"}
{"variant": "G15C C56A", "nonsense suppression": "≤ 0.026"}
{"variant": "U17C G61A", "nonsense suppression": 0.235}
{"variant": "U17C G61C", "nonsense suppression": 0.769}
{"variant": "U17A G28U A31C C80G G84C G86A", "nonsense suppression": "≤ 0.026"}
{"variant": "G18U U55C", "nonsense suppression": 0.0402}
{"variant": "G15C A23G G66A", "nonsense suppression": "≤ 0.026"}
{"variant": "U17C A62C", "nonsense suppression": 0.734}
{"variant": "U17G A60C", "nonsense suppression": 0.188}
{"variant": "G19A U21G C64U", "nonsense suppression": "≤ 0.026"}
{"variant": "U17A G32C U71G", "nonsense suppression": 0.0947}
